Here are results for two molecules from ChEMBL document CHEMBL3286244, “Chlorpheniramine Analogues Reverse Chloroquine Resistance in Plasmodium falciparum by Inhibiting PfCRT” (ACS Med Chem Lett, 2014).

Experiment [1] concerns the target T1, Chloroquine resistance transporter (Plasmodium falciparum) (UniProt Q9N623).
T1 sequence (whole entry): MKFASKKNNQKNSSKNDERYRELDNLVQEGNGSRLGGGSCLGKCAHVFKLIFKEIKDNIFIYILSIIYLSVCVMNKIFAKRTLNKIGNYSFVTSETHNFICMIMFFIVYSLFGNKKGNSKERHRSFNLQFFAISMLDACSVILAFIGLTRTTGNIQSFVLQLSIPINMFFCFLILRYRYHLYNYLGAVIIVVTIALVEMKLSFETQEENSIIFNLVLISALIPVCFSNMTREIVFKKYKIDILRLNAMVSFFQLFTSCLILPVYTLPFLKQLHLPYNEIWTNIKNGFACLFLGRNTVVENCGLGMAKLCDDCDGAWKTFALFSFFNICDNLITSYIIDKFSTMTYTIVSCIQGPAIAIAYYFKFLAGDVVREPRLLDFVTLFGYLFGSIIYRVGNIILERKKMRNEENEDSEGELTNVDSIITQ
Kind of experiment: Inhibition of chloroquine-resistant Plasmodium falciparum Dd2 CRT expressed in Xenopus laevis oocytes plasma membrane assessed as reduction of [3H]-chloroquine transportation at 100 uM after 1 to 2 hrs. The experiment is classed as cell-based. A digest of the protocol:
(§1)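 Xenopus oocytes expressing PfCRT of the CQ-resistant (PfCRTCQR) or CQ-sensitive (PfCRTCQS) form. [3H]CQ uptake measured in the presence of reverser at 100 μM extracellular.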

In experiment [2] the test system is Plasmodium falciparum. Kind of experiment: Antiplasmodial activity against Plasmodium falciparum C4Dd2 expressing chloroquine-resistance-conferring pfcrt alleles assessed as parasite growth at 800 nM after 72 hrs by SYBR Green I-based fluorescence assay relative to control. Format: functional. Summed up: (§2)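 Isogenic pfcrt transfectant lines (C2GCO3 wild-type allele; C4Dd2 and C67G8 carrying CQ-resistance-conferring alleles from Dd2 or 7G8). Parasite proliferation measured in the absence of CQ with test compound at 800 nM and expressed relative to untreated control.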

For experiment [3], the target named is T1, Chloroquine resistance transporter (Plasmodium falciparum). Kind of experiment: Inhibition of CTR in Plasmodium falciparum C4Dd2 expressing chloroquine-resistance-conferring pfcrt alleles assessed as increase of accumulation of [3H]-chloroquine level at 1 uM after 1 hr relative to control. A digest of the protocol: (§3)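 Isogenic pfcrt transfectant lines C2GCO3 (wild-type allele), C4Dd2 and C67G8 (CQ-resistance alleles from Dd2 or 7G8). CQ accumulation ratio measured with and without reverser. Expressed as fold increase in accumulation ratio over control.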

Experiment [4] shares this target. Description: Inhibition of chloroquine-sensitive Plasmodium falciparum D10 CRT expressed in Xenopus laevis oocytes plasma membrane assessed as reduction of [3H]-chloroquine transportation at 100 uM after 1 to 2 hrs. Format: cell-based. Summed up:
as §1

Experiment [5] shares this target. Kind of experiment: Inhibition of CTR in Plasmodium falciparum C2GC03 expressing wild-type pfcrt allele assessed as increase of accumulation of [3H]-chloroquine level at 1 uM after 1 hr. A digest of the protocol:
as §3

For experiment [6], the system named is Plasmodium falciparum. Kind of experiment: Response modification index, ratio of IC50 for Plasmodium falciparum C2GC03 expressing wild-type pfcrt allele in presence of drug to IC50 for Plasmodium falciparum C2GC03 expressing wild-type pfcrt allele in absence of 800 nM of drug. Format: functional. Summed up:
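In a parasite proliferation assay on the isogenic pfcrt transfectant line C2GCO3 (wild-type allele), chloroquine IC50 was measured with and without the test compound at 800 nM. RMI is chloroquine IC50 with the compound divided by chloroquine IC50 without it.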

Experiment [7] concerns Plasmodium falciparum. Description: Antiplasmodial activity against Plasmodium falciparum C67G8 expressing chloroquine-resistance-conferring pfcrt alleles assessed as parasite growth at 800 nM after 72 hrs by SYBR Green I-based fluorescence assay relative to control. Format: functional. A digest of the protocol:
as §2

Experiment [8] addresses T1, Chloroquine resistance transporter (Plasmodium falciparum). Description: Inhibition of CTR in Plasmodium falciparum C67G8 expressing chloroquine-resistance-conferring pfcrt alleles assessed as increase of accumulation of [3H]-chloroquine level at 1 uM after 1 hr relative to control. Summed up: as §3
In experiment [9] the target is Chloroquine resistance transporter (Plasmodium falciparum, UniProt Q9N623). Description: Inhibition of chloroquine-resistant Plasmodium falciparum Dd2 CRT expressed in Xenopus laevis oocytes plasma membrane assessed as reduction of [3H]-chloroquine transportation after 1 to 2 hrs. The experiment is classed as cell-based. Summed up: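 Xenopus oocytes expressing PfCRTCQR. Inhibition of [3H]CQ uptake measured over a range of reverser concentrations. IC50 derived from concentration-response data, reported as mean ± SEM.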

Experiment [10] has as its system Plasmodium falciparum. Kind of experiment: Antiplasmodial activity against Plasmodium falciparum C2GC03 expressing wild-type pfcrt allele assessed as parasite growth at 800 nM after 72 hrs by SYBR Green I-based fluorescence assay relative to control. Format: functional. A digest of the protocol: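 Isogenic pfcrt transfectant parasite line C2GCO3 (wild-type pfcrt allele) was grown in a proliferation assay with the test compound at 800 nM and no chloroquine. Proliferation is expressed relative to untreated control.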

The subject of experiment [11] is Plasmodium falciparum. Kind of experiment: Response modification index, ratio of IC50 for Plasmodium falciparum C4Dd2 expressing chloroquine-resistance-conferring pfcrt alleles in presence of drug to IC50 for Plasmodium falciparum C4Dd2 expressing chloroquine-resistance-conferring pfcrt alleles in absence of 800 nM of drug. Format: functional. Summed up: (§4)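 Proliferation assays on isogenic pfcrt transfectant lines (C4Dd2, C67G8). CQ IC50 determined with and without 800 nM test compound. RMI calculated as CQ IC50 with compound divided by CQ IC50 without compound.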

For experiment [12], the system named is Plasmodium falciparum. Description: Response modification index, ratio of IC50 for Plasmodium falciparum C67G8 expressing chloroquine-resistance-conferring pfcrt alleles in presence of drug to IC50 for Plasmodium falciparum C67G8 expressing chloroquine-resistance-conferring pfcrt alleles in absence of 800 nM of drug. Format: functional. A digest of the protocol:
as §4

Activity calls are given as the source filed them. No cut-off for these calls is given here.

A word on the IC50: it is the point on the concentration scale where inhibition reaches its midpoint. As for `CCN(CC)C/C=C(\c1ccc(Cl)cc1)c1ccccn1`, the inhibition entry in [1], in experiment [4] and in experiment [5] was “inactive” each time. Besides, the Activity with Plasmodium falciparum [2] came out at 84%; in the experiment on Plasmodium falciparum [7] it was 90%; with Plasmodium falciparum [10] it was 100%. The fold change (FC) in experiment [3] came out at 1.6; in experiment [8], 1.4. For the same molecule, the figures for the “Ratio IC50” value in the experiment on Plasmodium falciparum [6], with Plasmodium falciparum [11] and with Plasmodium falciparum [12] were 1.01, 0.49 and 0.69, respectively. In experiment [9], the IC50 amounted to 321 µM.
Consider `CN(C)CCCC(c1cccc(Cl)c1)c1ccccn1` (racemic), for which the inhibition entry in experiment [1], in experiment [4] and in experiment [5] was “inactive” each time. Further, the figures for the Activity in the experiment with Plasmodium falciparum [2], with Plasmodium falciparum [7] and in the experiment with Plasmodium falciparum [10] were 67%, 72% and 99%, respectively. The fold change (FC) was determined as 2.7 in [3] and 2 in experiment [8]. Further, the “Ratio IC50” value in the experiment with Plasmodium falciparum [6] is on record as 0.95; with Plasmodium falciparum [11], 0.27; in the experiment with Plasmodium falciparum [12], 0.35. Also, the IC50 in [9] worked out at 66 µM.
